Reference: ChEMBL document CHEMBL4033692, “Synthesis and biological research of novel azaacridine derivatives as potent DNA-binding ligands and topoisomerase II inhibitors” (Bioorg Med Chem, 2017)
The source made the active and inactive calls. The rule behind the calls is not given here.

How the values were obtained:
[1] = organism: Homo sapiens; test: Inhibition of human topoisomerase-2 at 50 uM using supercoiled pBR322 DNA as substrate after 10 to 15 mins by ethidium bromide staining based electrophoresis relative to control
Procedure, shortened: (§1)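 Relaxation of supercoiled pBR322 (500 ng) by 1 unit of human Top I or Top II, with or without compound in reaction buffer. Reactions ran 10-15 min at 37 °C and were stopped with loading buffer. Products were run on 1% agarose in TAE at 90 V for 25 min and stained with ethidium bromide under UV. Controls were CPT (Top I) and m-AMSA (Top II).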

[2] = Antiproliferative activity against human QSG7701 cells after 48 hrs by MTT assay; assay type: cell-based; conditions: QSG7701, 48 h
Procedure, shortened: (§2)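 MTT assay. Cells were seeded at 5-10×10^3 per well and incubated overnight at 37 °C under 5% CO2. Graded compound concentrations or equal DMSO in fresh medium were then added for 48 h. MTT (5 mg/mL stock) was added for a further 4 h, formazan was dissolved in DMSO, and A490 was read. IC50 is given as mean ± S.D. of three experiments in triplicate.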

[3] = test system: HeLa; test: Antiproliferative activity against human HeLa cells after 48 hrs by MTT assay; assay type: functional, cell-based; procedure, shortened: as §2
[4] = test system: K562; test: Antiproliferative activity against human K562 cells after 48 hrs by MTT assay; assay type: functional, cell-based; conditions: K562, 48 h; procedure, shortened: as §2
[5] = test system: U-937; test: Antiproliferative activity against human U937 cells after 48 hrs by MTT assay; assay type: functional, cell-based; conditions: U-937, 48 h; procedure, shortened: as §2
[6] = test system: HepG2; test: Antiproliferative activity against human HepG2 cells after 48 hrs by MTT assay; assay type: functional, cell-based; conditions: HepG2, 48 h; procedure, shortened: as §2
[7] = organism: Homo sapiens; test: Inhibition of human topoisomerase-2 at 10 uM using supercoiled pBR322 DNA as substrate after 10 to 15 mins by ethidium bromide staining based electrophoresis relative to control; procedure, shortened: as §1
[8] = organism: Homo sapiens; test: Inhibition of human topoisomerase-2 at 50 to 100 uM using supercoiled pBR322 DNA as substrate after 10 to 15 mins by ethidium bromide staining based electrophoresis; procedure, shortened: as §1
[9] = test system: A549; test: Antiproliferative activity against human A549 cells after 48 hrs by MTT assay; assay type: functional, cell-based; conditions: A549, 48 h; procedure, shortened: as §2
[10] = biological target: T1, DNA topoisomerase 1 (Homo sapiens) (UniProt P11387); test: Inhibition of human topoisomerase-1 at 100 uM using supercoiled pBR322 DNA as substrate after 10 to 15 mins by ethidium bromide staining based electrophoresis; procedure, shortened: as §1
T1 sequence (whole entry): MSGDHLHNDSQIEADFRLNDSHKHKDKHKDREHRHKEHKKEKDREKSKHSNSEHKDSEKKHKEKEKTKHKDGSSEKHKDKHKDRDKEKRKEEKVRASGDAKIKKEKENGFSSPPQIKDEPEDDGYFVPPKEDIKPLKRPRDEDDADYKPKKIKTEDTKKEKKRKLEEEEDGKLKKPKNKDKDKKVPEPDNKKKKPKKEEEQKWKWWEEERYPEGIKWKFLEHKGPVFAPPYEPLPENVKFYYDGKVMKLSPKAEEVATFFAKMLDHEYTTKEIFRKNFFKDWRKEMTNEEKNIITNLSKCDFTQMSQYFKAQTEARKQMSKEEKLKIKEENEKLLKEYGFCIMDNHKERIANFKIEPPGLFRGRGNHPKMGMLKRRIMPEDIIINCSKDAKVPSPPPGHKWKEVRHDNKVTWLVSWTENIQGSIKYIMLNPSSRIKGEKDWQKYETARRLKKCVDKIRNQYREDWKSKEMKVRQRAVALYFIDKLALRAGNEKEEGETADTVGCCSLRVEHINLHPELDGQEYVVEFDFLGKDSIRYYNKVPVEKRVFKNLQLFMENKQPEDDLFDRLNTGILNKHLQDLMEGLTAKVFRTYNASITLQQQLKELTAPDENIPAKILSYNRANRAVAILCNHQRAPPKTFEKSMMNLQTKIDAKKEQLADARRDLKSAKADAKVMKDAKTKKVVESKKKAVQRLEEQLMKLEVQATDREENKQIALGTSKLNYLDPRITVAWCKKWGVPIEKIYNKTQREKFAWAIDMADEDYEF

[11] = test system: U-937; test: Induction of apoptosis in human U937 cells assessed as early apoptotic cells at 1 uM after 48 hrs by Annexin-V FITC/propidium iodide staining based flow cytometry (reference value: 7.42%); assay type: functional
Procedure, shortened: (§3)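 U937 cells were treated for 48 h at 0, 1 or 2.5 µM. Phosphatidylserine externalization (Annexin V-FITC) and membrane integrity (PI) were then read by flow cytometry using a kit per the manufacturer's instructions.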

[12] = organism: Bos taurus; test: Binding affinity to calf thymus DNA after 5 mins by fluorescence emission spectral analysis
Procedure, shortened: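 Fluorescence titration in Tris-HCl pH 7.4. Compound came from a 5 mM DMSO stock, with ct DNA at final 0, 0.2, 0.7, 1, 1.5 and 2.5 µM. Mixtures were incubated 5 min before emission spectra were recorded. Quenching was fitted to F0/F = 1 + Kq[Q].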

[13] = test system: U-937; test: Induction of apoptosis in human U937 cells assessed as increase in cleaved caspase-8 protein expression at 1 to 2.5 uM after 48 hrs by Western blot analysis; assay type: functional, cell-based
Procedure, shortened: (§4)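 U937 cells in dishes were exposed to 1 or 2.5 µM for 48 h and lysed on ice for 0.5 h. Protein was quantified by BCA, run on 12% SDS-PAGE and transferred to PVDF. Membranes were blocked in 5% milk for 1 h, and primary antibody was applied overnight at 4 °C. Cleaved caspase-3/7/8 was detected with β-actin as loading control.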

[14] = test system: U-937; test: Induction of apoptosis in human U937 cells after 48 hrs by Annexin-V FITC/propidium iodide staining based flow cytometry; assay type: functional, cell-based; procedure, shortened: as §3
[15] = Safety index, ratio of compound IC50 to m-AMSA IC50 for human QSG7701 cells; assay type: ADME, cell-based; conditions: read-out: Ratio IC50
[16] = test system: U-937; test: Induction of apoptosis in human U937 cells assessed as necrotic cells at 1 uM after 48 hrs by Annexin-V FITC/propidium iodide staining based flow cytometry relative to control; assay type: functional; procedure, shortened: as §3
[17] = test system: U-937; test: Induction of apoptosis in human U937 cells assessed as increase in cleaved caspase-3 protein expression at 1 to 2.5 uM after 48 hrs by Western blot analysis; assay type: functional, cell-based; procedure, shortened: as §4
[18] = organism: Bos taurus; test: Binding affinity to calf thymus DNA assessed as bathochromic shift at 40 uM after 5 mins by UV-Visible absorption spectral analysis
Procedure, shortened: (§5)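 UV-vis titration in Tris-HCl pH 7.4 in a 1.0 cm quartz cell. Compound was at 40 µM (added from a 5 mM DMSO stock) with ct DNA at final 0, 0.75, 2.25, 3.75, 6.00 and 9.75 µM. Each mixture was incubated 5 min before the absorption spectrum was recorded.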

[19] = test system: U-937; test: Induction of apoptosis in human U937 cells assessed as live cells at 2.5 uM after 48 hrs by Annexin-V FITC/propidium iodide staining based flow cytometry (reference value: 92.4%); assay type: functional; procedure, shortened: as §3
[20] = test system: U-937; test: Induction of apoptosis in human U937 cells assessed as early apoptotic cells at 2.5 uM after 48 hrs by Annexin-V FITC/propidium iodide staining based flow cytometry (reference value: 7.42%); assay type: functional; procedure, shortened: as §3
[21] = organism: Bos taurus; test: Binding affinity to calf thymus DNA after 5 mins by UV-Visible absorption spectral analysis; procedure, shortened: as §5
[22] = test system: U-937; test: Induction of apoptosis in human U937 cells assessed as late apoptotic cells at 1 uM after 48 hrs by Annexin-V FITC/propidium iodide staining based flow cytometry (reference value: 0.144%); assay type: functional; procedure, shortened: as §3
[23] = test system: U-937; test: Induction of apoptosis in human U937 cells assessed as live cells at 1 uM after 48 hrs by Annexin-V FITC/propidium iodide staining based flow cytometry (reference value: 92.4%); assay type: functional; procedure, shortened: as §3
[24] = test system: U-937; test: Induction of apoptosis in human U937 cells assessed as necrotic cells at 2.5 uM after 48 hrs by Annexin-V FITC/propidium iodide staining based flow cytometry relative to control; assay type: functional; procedure, shortened: as §3
[25] = test system: U-937; test: Induction of apoptosis in human U937 cells assessed as late apoptotic cells at 2.5 uM after 48 hrs by Annexin-V FITC/propidium iodide staining based flow cytometry (reference value: 0.144%); assay type: functional; procedure, shortened: as §3
[26] = test system: U-937; test: Induction of apoptosis in human U937 cells assessed as increase in cleaved caspase-7 protein expression at 1 to 2.5 uM after 48 hrs by Western blot analysis; assay type: functional, cell-based; procedure, shortened: as §4

inhibition [1]	IC50 [3] [µM]	IC50 [4] [µM]	IC50 [5] [µM]	IC50 [6] [µM]	inhibition [7] [%]	topoisomerase II inhibition (active/inactive) [8]	SMILES	IC50 [2] [µM]	further results
Active	19.2	0.88	0.61	5.21	56.9	–	COc1cc(NS(C)(=O)=O)ccc1Nc1c2ccccc2nc2ccccc12 [AMSACRINE]	6.43	–
> 50%	–	16.5	> 20	> 20	> 40	Active	COc1ccc2nc3cc(Cl)ccc3c(Nc3ccc(F)cc3)c2n1	–	–
> 50%	14.8	7.59	0.76	> 20	75.1	Active	COc1ccc2nc3cc(Cl)ccc3c(NCc3nc4ccccc4n3CCN(C)C)c2n1	21.2	IC50 [9]: 13.1 µM; inhibition [10]: Active
–	–	> 20	–	> 20	–	–	COc1ccc2nc3cc(Cl)ccc3c(NCc3nc4ccccc4[nH]3)c2c1	–	–
> 50%	–	13.8	> 20	> 20	–	Active	COc1ccc(Nc2c3ccc(Cl)cc3nc3ccc(OC)nc23)cc1	–	–
28.1%	–	10.9	> 20	> 20	–	Active	COc1ccc2nc3cc(Cl)ccc3c(Nc3ccccc3F)c2n1	–	–
> 50%	–	13.7	> 20	> 20	> 40	Active	COc1ccc2nc3cc(Cl)ccc3c(Nc3ccncc3)c2n1	–	–
> 50%	12.6	6.06	0.57	6.62	–	Active	COc1ccc2nc3cc(Cl)ccc3c(NCc3nc4ccccc4[nH]3)c2n1	29.4	Activity [11]: 17.5%; Kq [12]: 2.34 ×10⁵ /M; Activity [13]: Active; Activity [14]: Dose-dependent effect; selectivity ratio [15]: > 3; Activity [16]: 0.227%; Activity [17]: Active; Activity [18]: Active; Activity [19]: 61.3%; Activity [20]: 26.2%; IC50 [9]: 4.8 µM; Kb [21]: 3.34 ×10⁵ /M; Activity [22]: 6.48%; Activity [23]: 75.8%; Activity [24]: 0.322%; Activity [25]: 12.2%; Activity [26]: Active
> 50%	–	14	> 20	> 20	–	Active	COc1ccc2nc3cc(Cl)ccc3c(Nc3ccc(C)cc3C)c2n1	–	–
> 50%	–	15.5	> 20	> 20	> 40	Active	COc1ccc2nc3cc(Cl)ccc3c(Nc3cccc(F)c3)c2n1	–	–
> 50%	–	6.1	> 20	> 20	> 40	Active	COc1ccc2nc3cc(Cl)ccc3c(Nc3ccccc3Cl)c2n1	–	–

SMILES	inhibition [1]	IC50 [3] [µM]	IC50 [4] [µM]	IC50 [5] [µM]	IC50 [6] [µM]	inhibition [7] [%]	topoisomerase II inhibition (active/inactive) [8]	IC50 [2] [µM]	further results
CC[C@@]1(O)C(=O)OCc2c1cc1n(c2=O)Cc2cc3ccccc3nc2-1 [CAMPTOTHECIN]	–	3.8	–	–	4.92	–	–	< 1	IC50 [9]: < 1 µM
